NRP1-CendR mod: modulators of CendR peptide binding to NRP-1, primary screen, biochemical, fluorescence polarization, uHTS. Neuropilin-1 (Homo sapiens), O14786. FAM-RPARPAR peptide binding to NRP-1. AID 602438, 2012. 0.85% of 360,000 active. inhibition, % at 25 µM;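 active means inhibition or corrected inhibition above about 18%, plus a signal ratio from 0.5 to 1.5, limit read from the data, passing the limit was not always enough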
ATG4B inhibitor: ATG4B protease inhibitors, primary screen, biochemical, fluorescence, uHTS | Cysteine protease ATG4B (Homo sapiens), Q9Y4P1 | ATG4B cleavage of LC3-PLA2, NBD-HPC fluorescence, 1 h | inhibition, % at 8.33 µM | 0.51% of 340,000 active; in the data active means inhibition above about 40%
Granule exo inh: LAMP-1 surface exposure blockers, TALL-104 cells – cell-based, flow cytometry, MLPCN library, primary screen. TALL-104 LAMP-1 surface exposure; cells stimulated with thapsigargin and PMA. inhibition, % at 10 µM. 0.66% of 360,000 active;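 active means inhibition above about 55%, limit read from the data; inconclusive means no clear call, values can overlap the other calls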
ABCB6 inh 2: ABCB6 transporter inhibitors, primary screen, K562-ABCB6 cells, flow cytometry, MLPCN library. AID 602162, 2011. ATP-binding cassette sub-family B member 6 (Homo sapiens), Q9NP58. fluorescence ratio to DMSO, % at 10 µM. K562-ABCB6 porphyrin accumulation, 1 h; stronger effect = lower value. 0.19% of 360,000 active;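 active means fluorescence ratio to DMSO below 75%, the collection mean minus 3 SD; inconclusive means too few cells collected in the well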;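 further: signal is porphyrin accumulated inside mitochondria; 100% equals median channel fluorescence of DMSO control wells; lower ratio means ABCB6 inhibition with less porphyrin fluorescence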
Target sequence (Q9NP58 whole entry, looked up): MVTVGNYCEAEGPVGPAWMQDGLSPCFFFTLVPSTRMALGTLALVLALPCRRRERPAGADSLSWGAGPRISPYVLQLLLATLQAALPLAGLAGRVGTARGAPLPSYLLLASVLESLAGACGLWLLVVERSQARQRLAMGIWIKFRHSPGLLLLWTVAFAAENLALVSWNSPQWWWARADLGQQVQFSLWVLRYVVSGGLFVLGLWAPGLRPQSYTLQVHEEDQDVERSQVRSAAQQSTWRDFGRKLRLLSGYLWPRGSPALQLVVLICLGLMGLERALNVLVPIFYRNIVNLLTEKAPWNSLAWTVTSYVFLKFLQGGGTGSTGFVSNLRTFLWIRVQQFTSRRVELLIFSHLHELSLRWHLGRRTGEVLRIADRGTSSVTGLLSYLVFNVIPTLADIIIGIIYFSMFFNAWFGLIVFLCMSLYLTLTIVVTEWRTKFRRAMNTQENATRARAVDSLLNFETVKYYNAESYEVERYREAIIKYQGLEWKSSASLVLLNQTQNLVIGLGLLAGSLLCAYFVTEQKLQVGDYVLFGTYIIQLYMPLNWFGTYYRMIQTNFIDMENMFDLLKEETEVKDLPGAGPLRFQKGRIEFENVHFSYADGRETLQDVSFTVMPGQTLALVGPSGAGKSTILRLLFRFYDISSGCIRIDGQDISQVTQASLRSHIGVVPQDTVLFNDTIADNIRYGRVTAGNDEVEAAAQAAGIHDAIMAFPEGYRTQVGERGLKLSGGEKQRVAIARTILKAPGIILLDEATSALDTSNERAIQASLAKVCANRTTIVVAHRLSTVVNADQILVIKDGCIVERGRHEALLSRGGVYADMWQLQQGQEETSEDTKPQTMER
Myeloid diff MLP: induction of myeloid progenitor differentiation, primary screen, cell-based, flow cytometry, MLPCN library | ER-HoxA9 myeloid progenitors, lysozyme-GFP differentiation | calls only at 10 µM | 1% of 360,000 active | AID 624256, 2012;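 active means normalized GFP-positive differentiation at or above the plate's own cutoff, the solvent-only control mean plus 3 SD; inconclusive means no clear call, values can overlap the other calls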;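 further: cells exposed to compound for four days before flow analysis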
Arrestin-AP2 inh: inhibitors of beta-arrestin/AP2 binding, primary screen, biochemical, GPCR trafficking, flow cytometry; AID 504490, 2011; 0.31% of 340,000 active; beta-arrestin 1 C-terminal peptide binding to AP2 beta2-adaptin appendage (human); inhibition, % at 10 µM; FITC-arrestin peptide / GST-AP2 beads; AP2 beta2 appendage carries R879A mutation;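 active means inhibition above a set limit, near 3 SD of compounds lacking own fluorescence, cut at about 54% in these data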;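 further: plate controls were DMSO wells for no effect and 5 µM unlabelled arrestin peptide for full effect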
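System: GST-tagged AP2 beta2-adaptin appendage (R879A) on 4 µm glutathione beads / Reagent: FITC-arrestin peptide, 50 nM / Detection: HyperCyt-sampled flow cytometry, FL1 channel, ex 488/em 535 nm / Timing: 12 min plus 1 h, RT / Buffer or medium: PBS plus Tween 20 (0.05%) and BSA (0.1%)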
Myeloid diff CP1: inducers of myeloid progenitor differentiation, confirmation, cell-based, GFP/Mac1 flow cytometry, cherry pick 01. shares compounds with Myeloid diff MLP. ER-HoxA9 myeloid progenitors, GFP/Mac1 double-positive flow. calls only. 2% of 2,300 active. AID 651706, 2012;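 active means share of green or green-and-red cells above 9 and 9% in run 1 or 4 and 3% in run 2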
GFP autofluor: flagged as fluorescent in myeloid differentiation counter-screen; fluorescence response, % (no concentration beside the values); shares compounds with Myeloid diff MLP; ER-HoxA9 myeloid progenitors, no estrogen, GFP autofluorescence flow cytometry; vehicle wells 0%, positive control 100%; 7.4% of 2,300 active; AID 651707;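 active means over 5% cells positive for green fluorescent reporter, or over 2% positive for both it and APC stain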;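 further: range taken on the double positive population between DMSO and positive control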
An asterisk follows results filed as active; i = inactive; u = inconclusive; x = no result shown; + = active, no number; ! = not active in a repeat. Sampled rows, rich in hits. Any-hit rate of the full collection: about 3.3%.

SMILES	NRP1-CendR mod	ATG4B inhibitor	Granule exo inh	ABCB6 inh 2	Myeloid diff MLP	Arrestin-AP2 inh	Myeloid diff CP1	GFP autofluor
Cc1c(C(=O)NCc2ccco2)oc2c(F)cccc12	6	4	-5	94	i	-11	x	x
O=S(=O)(c1ccc(Cl)cc1)N1CCN(Cc2c[nH]c3ccccc23)CC1	1	-3	0	97	i	6	i	0
O=C(Nc1cccnc1)c1ccc(Oc2ccccc2)cc1	-13	-10	-4	98	i	6	x	x
Cc1cc(Br)cn2ccnc12	-5	-1	0	96	i	-2	x	x
COc1ccc(S(=O)(=O)Nc2ccc3c(c2)C(=O)N([C@H](C)CO)C[C@H](C)[C@@H](CN(C)S(=O)(=O)c2ccc(OC)cc2)O3)cc1	8	-8	6	98	i	40	x	x
O=C(NC1CCCCC1)C(c1ccco1)N(CCc1ccccc1)C(=O)C(F)(F)F (centres undefined)	18	-2	-3	97	i	8	i	0
CCOc1ccc(/C(O)=C2/C(=O)C(=O)N(c3nc(C)c(C)s3)C2c2ccco2)cc1 (centres undefined)	-37	2	3	109	i	18	i	9.0*
O=C(Cc1ccccc1)N/N=C/c1ccc([N+](=O)[O-])s1	-11	-9	-1	118	+	11	i	3
O=C(Cc1ccc(NC(=O)C2CCCN(C(=O)C3CC3)C2)cc1)Nc1cccc(C(=O)N2CCCCC2)c1 (centres undefined)	-9	7	-1	97	i	15	x	x
O=C(CSc1n[nH]c(=O)n1Cc1ccccc1)Nc1ccc(F)c(F)c1F	8	-9	-9	91	i	24	x	x
O=C(NCCN1CCOCC1)c1ccc(/C=C2\Sc3ccccc3N(Cc3ccccc3F)C2=O)cc1	-1	-21	3	103	u	34	x	x
CC(C)[C@H](NS(=O)(=O)c1ccccc1)C(=O)OCC(=O)N1N=C(c2ccc(Cl)cc2)CC1c1ccco1 (some centres undefined)	-25	34	-2	98	i	12	i	0
CCCCN=Cc1c(C)[nH]n(-c2ccccc2)c1=S	9	-5	-1	101	i	3	x	x
O=C(Nc1ncccc1O)c1ccc(S(=O)(=O)Nc2ccccc2)cc1	7	1	-4	101	+	5	i	1
COc1ccc(N)c2c1C(=O)c1ccccc1C2=O	2	8	2	98	i	7	x	x
CCCC(=O)C1=C(O)C(C(=O)OC)C(C)(C)CC1=Nc1ccccc1 (centres undefined)	-1	7	1	96	i	0	i	0
OCC[C@@H]1C[C@@H](O)[C@H](O)[C@@]2(OCCc3ccccc32)O1	8	14	-5	103	i	33	x	x
Cc1ccc(S(=O)(=O)C=CS(=O)(=O)c2ccc(C)cc2)cc1	10	x	-4	101	i	x	x	x
COc1cc(CNCc2ccccc2)cc(Cl)c1OC	-4	-11	-6	98	i	46	x	x
COCCN(C(=O)CSc1nc2ccccc2s1)c1c(N)n(Cc2ccccc2)c(=O)[nH]c1=O	-90	-12	10	106	+	0	i	3
Cc1ccc(NC(=S)Nc2cccc3cnccc23)cc1C	-4	6	56*	102	i	28	i	2
COC(=O)CSC(=S)N1C(C)CCCC1C (centres undefined)	11	-5	0	92	i	9	x	x
OC1(c2ccccc2F)CCN(Cc2nnnn2Cc2ccc(F)cc2)CC1	-12	-2	-2	101	+	32	i	0
CC(=O)Nc1ccc(NC(=O)C(C)OC(=O)c2ccc3c(c2)OCCO3)cc1 (centres undefined)	-4	-6	1	100	i	24	x	x
CCN1C(=O)N(S(=O)(=O)c2ccc(C)cc2)[C@@H](c2ccccc2)C(C(=O)OC)=C1C	-2	3	-3	98	i	-7	x	x
SMILES	NRP1-CendR mod	ATG4B inhibitor	Granule exo inh	ABCB6 inh 2	Myeloid diff MLP	Arrestin-AP2 inh	Myeloid diff CP1	GFP autofluor
CC1=C(C(=O)N2CCOCC2)CC(CC(=O)NC2CC2)C(=O)N1Cc1ccccc1 (centres undefined)	-4	x	-3	93	i	x	x	x
O=C1/C(=C/c2cccc([N+](=O)[O-])c2)CCc2ccccc21	5	15	2	99	i	-8	x	x
O=C1O/C(=C/c2ccccc2)c2ccccc21	15	19	0	100	i	-11	x	x
Cc1ccccc1C1C(C#N)=C2N=C(N)c3ccccc3N2C2=C1C(=O)CCC2 (centres undefined)	5	-14	-5	94	i	-5	x	x
O=C(C[n+]1cccc2ccccc21)c1ccc(Br)cc1	-30	2	-3	213	+	4	i	1
COc1ccc(/C=C/C(O)=C2/C(=O)N(C)C3(C)CC2c2ccccc2O3)cc1 (centres undefined)	-2	13	16	91	+	25	+	0
COc1cc(NC(=O)CSc2ncnc3c2cnn3Cc2ccccc2)cc(OC)c1	3	-10	5	90	i	2	x	x
Cc1ccc(F)c(NC=C2C(=O)OC(C)(C)OC2=O)c1	2	9	4	90	i	1	i	2
CON1C(=O)C(=O)N(OC)C(C)(C)C1C (centres undefined)	11	4	0	101	i	-2	i	0
COc1cc(S(=O)(=O)NCC2CCCO2)ccc1Br (centres undefined)	2	-1	-3	100	i	12	i	0
Cn1c(SCC(=O)c2ccccc2)nc2cccnc21	-2	-6	1	97	i	6	x	x
COc1ccc(-c2sc3cc(OC)c(OC)cc3c2-c2ccc(O)cc2)cc1	3	-8	31	100	i	20	i	0
O=C(NCc1nnnn1-c1ccc(F)cc1)c1ccc([N+](=O)[O-])o1	4	-2	3	100	+	-12	i	4
CC1CC(C)CN(CCOCCSc2ccccc2)C1 (centres undefined)	0	15	2	99	i	-5	x	x

Screening data from PubChem.
